# Compound activity from PubChem BioAssay.
# SF-1 act = activators of human SF-1, primary screen, cell-based, CHO-K1, Gal4-SF-1 LBD, luciferase luminescence; 65,000 compounds, 1.9% hits; AID 522, 2006; activation, % at 10 µM; Steroidogenic factor 1 (Homo sapiens), Q13285; CHO-K1 Gal4-SF-1 LBD luciferase reporter; % increase over DMSO SF-1-specific signal;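 active means activation above the mean activation of all tested compounds plus 3 SD, cut at about 50% in these data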
# Target sequence (Q13285 whole entry, looked up, the tested form may be a part): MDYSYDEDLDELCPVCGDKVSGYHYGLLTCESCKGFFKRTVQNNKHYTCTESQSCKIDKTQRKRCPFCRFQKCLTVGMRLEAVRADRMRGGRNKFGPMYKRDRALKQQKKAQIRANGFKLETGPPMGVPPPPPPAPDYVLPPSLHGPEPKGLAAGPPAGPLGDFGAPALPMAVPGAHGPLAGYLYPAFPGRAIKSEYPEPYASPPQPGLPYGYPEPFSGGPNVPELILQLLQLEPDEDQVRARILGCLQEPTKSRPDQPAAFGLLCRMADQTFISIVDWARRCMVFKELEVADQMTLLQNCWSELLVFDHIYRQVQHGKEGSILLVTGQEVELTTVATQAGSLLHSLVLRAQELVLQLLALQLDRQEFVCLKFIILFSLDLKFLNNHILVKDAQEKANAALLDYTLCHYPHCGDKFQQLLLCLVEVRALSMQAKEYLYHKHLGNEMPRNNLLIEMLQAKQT
#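 Compound – one dose, 10 µM compound, 1% DMSO · Test system – transient Gal4-SF-1 LBD reporter, CHO-K1 · Input – 4,000 cells in each well · Read-out basis – percent activation relative to DMSO median and mock-transfected background · Replicates – single measurement per compound · Technique – steady-glow luciferase luminescence, read after 15 min reagent incubation · Timing – 20 h compound treatment, 37 °C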
# JNK3 blocker = JNK3 kinase activity inhibitors, primary screen, biochemical, human, purified enzyme; Mitogen-activated protein kinase 10 (Homo sapiens), P53779; 60,000 compounds, 0.61% hits; inhibition, % at 8 µM; HTS; AID 746, 2007; in the data active means inhibition above about 17%;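 further: 0% = DMSO and 100% = reference inhibitor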
# PKA inh = inhibitors of human PKA kinase activity, primary screen, biochemical, ATP-depletion luminescence, Kemptide substrate. cAMP-dependent protein kinase catalytic subunit alpha (Homo sapiens), P17612. PKA Kemptide phosphorylation, Kinase-Glo ATP luminescence. inhibition, % at 6 µM. 65,000 compounds, 0.1% hits;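 active means inhibition above the screen-wide mean inhibition plus 3 SD, cut at about 21% in these data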
# WNV protease inh = inhibitors of WNV NS2B-NS3 protease, primary screen, biochemical, fluorogenic substrate | Genome polyprotein (West Nile virus), P06935 | fluorogenic substrate Ex360/Em465; stronger effect = lower value | z-score (concentration not given with the values) | 65,000 compounds, 0.18% hits | AID 577, 2007; in the data active means z-score below about -3
# ROCK2 inh = inhibitors of human ROCK2 kinase, primary screen, biochemical, high-throughput, luminescence. Rho-associated protein kinase 2 (Homo sapiens), O75116. purified ROCK2, Kinase-Glo ATP depletion luminescence. inhibition, % at 6 µM. 60,000 compounds, 0.35% hits. AID 604, 2007;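 active means inhibition above the screen-wide mean inhibition plus 3 SD, cut at about 18% in these data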;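 further: plate controls were DMSO wells for no effect and Y-27632 control wells after no-enzyme background subtraction for full effect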
# RORa activator = activators of orphan receptor RORA, primary screen, cell-based, luminescence. Nuclear receptor ROR-alpha (Homo sapiens), P35398. activation, % at 10 µM. AID 560, 2006. CHO-K1 Gal4-RORA LBD luciferase reporter; percent increase over mock-subtracted basal signal. 65,000 compounds, 1.5% hits;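 active means activation above the mean of all tested compounds plus 3 SD, cut at about 49% in these data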;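 further: 0% = DMSO-treated RORA cells and 100% = added signal equal to DMSO minus mock-transfected cells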
# An asterisk follows results filed as active; . = not tested or not shown. Shown are actives, neighbours in structure and some others; about 3.4% of the full set was active somewhere.
SMILES,SF-1 act,JNK3 blocker,PKA inh,WNV protease inh,ROCK2 inh,RORa activator
CC1=CC(=C2C(=O)c3ccccc3C2=O)C=C(C)N1Cc1ccco1,17.6,33.9*,-3.8,0.67,0.3,19.5
Cn1c(C(=O)N2CCCC(C(=O)N3CCN(C(=O)c4ccco4)CC3)C2)cc2sccc21 (stereo not given),18.3,-3.1,-6.8,-0.25,83.5*,-9.6
CCOc1ncccc1C(=O)OCC(=O)c1cc(C)n(Cc2ccco2)c1C,56.8*,-7.6,-5.9,0.19,1.7,90.8*
Cc1ccc2c(COC(=O)C3=COCCO3)cc(=O)oc2c1,67.3*,-3.6,0.0,1.07,0.1,38.0
CC1(C)C(c2ccccc2)=[N+]([O-])CN1O,-10.6,-2.7,-2.9,0.69,-0.9,-13.5
CN(C)/C=N/c1ncnc2c1cnn2-c1ccc(C(F)(F)F)cn1,81.8*,1.6,6.0,-0.36,-0.3,-1.6
O=C1NC(=O)c2cc(NC(=O)C3CCCCC3)ccc21,3.9,0.0,5.9,0.52,18.4*,-15.5
Cc1nc(N2CCN(C(=O)c3ccc(Cl)cc3)CC2)c(C#N)c2c1COC(C)(C)C2,-10.3,-3.6,-1.6,0.81,3.3,-2.2
O=C(CSc1nnc(CN2CCOCC2)n1-c1ccccc1)Nc1ccc(Cl)cc1,1.2,2.2,0.6,1.43,5.1,-8.7
CCOC(=O)CNC(=O)c1cc(-c2ccc3c(c2)OCCO3)oc1C,-6.9,.,7.8,0.4,.,-9.7
CCS(=O)(=O)Nc1cc(-c2nc3cccnc3s2)ccc1C,71.0*,3.4,6.4,-1.48,0.6,31.9
CC1=NN(c2ccccc2)C(=O)C1,3.2,7.3,0.9,0.21,19.4*,-6.5
Cc1cccc(-n2cnc3cc(C(=O)N4CCCCC4)ccc32)c1,54.6*,.,-0.1,0.41,.,15.5
CCS(=O)(=O)N1Cc2ccccc2CC1C(=O)N1CCN(c2cccc(C)c2C)CC1 (stereo not given),4.6,2.3,11.0,-3.14*,7.2,-15.2
COc1ccc(-c2nnc(SCC(=O)NC(C)c3ccccc3)o2)cc1OC (stereo not given),-6.5,-2.3,9.4,2.41,2.7,-3.5
O=C(Nc1ccccc1)Nc1ccccn1,33.1,1.2,-0.4,-1.16,0.3,14.6
Cc1ccc(NC(=O)NC(=O)N(c2ccccc2)S(C)(=O)=O)cc1,11.1,0.5,7.2,-0.54,7.4,-2.5
CCN(C(=O)c1cn(C)c(=O)c2cc(OC)c(OC)cc12)c1cc(OC)ccc1OC,2.2,1.4,4.2,0.09,8.2,-14.5
CN(C)/C=C1\N=C(c2ccc3c(c2)OCO3)OC1=O,28.5,.,12.4,-0.3,.,17.6
O=c1c2c3c(sc2nc2sc(C4CC4)nn12)CCCC3,37.3,7.2,1.6,0.04,0.9,54.3*
CN(C)S(=O)(=O)c1ccc(S(=O)(=O)N(Cc2ccccn2)Cc2ccco2)cc1,-12.8,1.4,6.2,0.56,1.3,-10.2
Clc1ccccc1-c1nnc2sc(-c3ccncc3)nn12,4.2,3.2,11.1,1,23.3*,-18.0
CCN(C)c1ccc(/C=N\n2nnnc2N)cc1,86.9*,-7.1,5.8,-0.04,4.2,66.7*
CCCOc1ccc(-c2nnc(N)s2)cc1,58.8*,-6.7,4.9,-0.36,2.7,43.8
COc1ccc(-n2c(SCC(=O)N3CCCC3)nc3c([nH]c4ccccc43)c2=O)cc1,9.2,-0.3,3.7,-0.6,4.1,-7.6
SMILES,SF-1 act,JNK3 blocker,PKA inh,WNV protease inh,ROCK2 inh,RORa activator
COc1cc(C(=O)Nc2ccc3c(c2)OCCO3)ccc1OC(F)F,63.8*,-2.7,-0.7,-0.09,-2.8,75.5*
CC(C)c1ccc(NC(=O)c2cccnc2)cc1,34.2,3.0,6.4,-0.92,6.4,69.3*
O=C(Nc1nccs1)c1ccc(NC(=O)c2ccco2)cc1,55.9*,.,7.9,-1.16,.,53.4*
c1ccc(-c2csc3nnc(SCc4ccc5c(c4)OCO5)n23)cc1,-4.7,5.4,-0.9,-0.71,1.4,4.5
CCOc1ccc(-c2nnc(-c3ccncc3)o2)cc1,39.3,6.5,4.8,-1,5.7,36.4
O=c1cc(C(F)(F)F)c2sc(N3CCCCC3)nc2[nH]1,-11.2,3.3,6.8,1.59,5.5,-3.5
O=C(Nc1ccc(NC(=O)C2CC2)nc1)c1ccncc1,-8.6,2.1,6.3,-0.32,3.5,-3.2
COC(=O)c1cccc(NC(=O)c2cc3sccc3n2C)c1,67.0*,7.1,6.2,1.42,-5.2,44.8
Cc1ccc(C2=N/C(=C/N3CCOCC3)C(=O)O2)cc1,54.8*,1.5,8.0,-0.84,3.1,33.7
Cc1csc2nc(CSc3nncn3-c3ccccc3)c(Br)n12,21.3,1.9,-1.8,2.1,-0.5,-2.0
O=C(COc1ccc(-n2cnnn2)cc1)NC(=O)NCc1ccccc1,5.8,-5.0,12.3,0.42,3.7,-6.7
Cc1nnc(Sc2nc(Sc3nnc(C)s3)nc(N3CCN(C)CC3)n2)s1,-95.8,4.6,18.6,1.53,5.4,-93.4
CCOc1ccc(/C(O)=C2\C(=O)C(=O)N(c3cc(C)on3)C2c2ccccc2OC)cc1 (stereo not given),5.2,21.1*,4.8,-0.46,3.1,3.8
O=C(CSc1nnc(-c2cccs2)o1)N1CCCCC1,63.4*,-0.3,1.6,-0.05,4.3,45.3
C=CCNc1nc(-c2ccc(OC)cc2OC)cs1,102.5*,-6.2,8.7,0.2,2.6,51.5*
CC1CCCN(c2ccc(C(=O)NCc3cccs3)cn2)C1 (stereo not given),70.2*,-7.1,-3.9,-0.1,-6.6,56.3*
CC1CCN(c2ccc(C(=O)NCCc3ccccc3)cn2)CC1,28.4,-7.7,-1.9,-2.67,-7.2,60.2*
CCN(CC)c1ccc(/C=N/n2nnnc2N)c(O)c1,20.5,-6.2,-7.1,0.43,4.1,26.5
Cc1ccc(OCc2nc(-c3ccccc3)no2)c(C)c1,58.8*,-1.7,-5.4,1.38,-0.3,40.0
COC(=O)c1cccc(NC(=O)CSc2nc3cccnc3n2C)c1,35.5,0.4,2.5,0.16,4.1,81.5*
COc1ccc(NC(=O)c2cnc3n(c2=O)CCS3)cc1OC,9.1,1.9,3.5,-0.27,1.7,15.4
O=C(Cc1ccccc1)Nc1ccc2oc(-c3cccnc3)nc2c1,20.3,1.5,8.4,-1.49,2.7,6.3
